Calls of active or inactive are those of the source. The rule behind the calls is not given here.
What was measured:
Rattus norvegicus [1] = assay: Narcotic antagonist activity in heat stimulus rat tail flick assay after subcutaneous administration; type: functional; settings: sc
Procedure, shortened: (§1)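 Subcutaneous dosing. Salts were given in distilled H2O, and free bases were dissolved with 1 N HCl and then diluted. Each ED50 (agonist) or AD50 (antagonist) came from at least three doses, with at least five animals per dose.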

Mus musculus [2] = assay: Compound was tested for narcotic agonistic activity in acetic acid mouse writhing assay after subcutaneous administration of the drug at a dose of 28 uM/kg; Inactive; type: functional, organism-based
Mus musculus [3] = assay: Compound was tested for narcotic agonistic activity in acetic acid mouse writhing assay after subcutaneous administration of the drug at a dose of 23 uM/kg; Inactive; type: functional, organism-based
Rattus norvegicus [4] = assay: Compound was tested for antinociceptive activity in heat stimulus rat tail flick assay after subcutaneous administration of the drug at a dose of 23 umol/Kg; Inactive; type: functional, organism-based
Mus musculus [5] = assay: Narcotic agonistic activity in acetic acid mouse writhing assay after subcutaneous administration of the drug; type: functional; settings: sc; procedure, shortened: as §1
Rattus norvegicus [6] = assay: Compound was tested for antinociceptive activity in heat stimulus rat tail flick assay after subcutaneous administration of the drug; type: functional; settings: sc; procedure, shortened: as §1
Rattus norvegicus [7] = assay: Compound was tested for antinociceptive activity in heat stimulus rat tail flick assay after subcutaneous administration of the drug at a dose of 21 umol/Kg; Inactive; type: functional, organism-based
Rattus norvegicus [8] = assay: Compound was tested for antinociceptive activity in heat stimulus rat tail flick assay after subcutaneous administration of the drug at a dose of 29 umol/Kg; Inactive; type: functional, organism-based
Rattus norvegicus [9] = assay: Compound was tested for antinociceptive activity in heat stimulus rat tail flick assay after subcutaneous administration of the drug at a dose of 30 umol/Kg; Inactive; type: functional, organism-based
Rattus norvegicus [10] = assay: Compound was tested for antinociceptive activity in heat stimulus rat tail flick assay after subcutaneous administration of the drug at a dose of 28 umol/Kg; Inactive; type: functional, organism-based
Mus musculus [11] = assay: Compound was tested for narcotic agonistic activity in acetic acid mouse writhing assay after subcutaneous administration of the drug at a dose of 26 uM/kg; Inactive; type: functional, organism-based
Mus musculus [12] = assay: Compound was tested for narcotic agonistic activity in acetic acid mouse writhing assay after subcutaneous administration of the drug at a dose of 18 uM/kg; Inactive; type: functional, organism-based
Mus musculus [13] = assay: Compound was tested for narcotic agonistic activity in acetic acid mouse writhing assay after subcutaneous administration of the drug at a dose of 25 uM/kg; Inactive; type: functional, organism-based
Rattus norvegicus [14] = assay: Compound was tested for antinociceptive activity in heat stimulus rat tail flick assay after subcutaneous administration of the drug at a dose of 18 umol/Kg; Inactive; type: functional, organism-based
Rattus norvegicus [15] = assay: Compound was tested for antinociceptive activity in heat stimulus rat tail flick assay after subcutaneous administration of the drug at a dose of 25 umol/Kg; Inactive; type: functional, organism-based

Structure (SMILES)	ED50 (Rattus norvegicus [1]) [µmol/kg]	ED50 (Mus musculus [5]) [µmol/kg]	other results
COc1ccc2c3c1O[C@H]1C(=O)CC[C@@]4(O)[C@@H](C2)N(CC2CC2)CC[C@]314	0.7	–	ED50 (Mus musculus [2]): inactive
COc1ccc2c3c1O[C@H]1C(=O)[C@@H](CC(C)(C)C)CC4C(C2)N(C)CCC341 (stereo not given in full)	–	–	ED50 (Mus musculus [3]): inactive; ED50 (Rattus norvegicus [4]): inactive
COc1ccc2c3c1O[C@H]1C(=O)[C@@H](C)CC4C(C2)N(CC2CCC2)CCC341 (stereo not given in full)	> 25	> 25	–
O=C1CCC2C3Cc4ccc(O)c5c4C2(CCN3CC2CC2)[C@H]1O5 (stereo not given in full)	0.6	4.1	–
COc1ccc2c3c1O[C@H]1C(=O)[C@@H](C)[C@H](C)C4C(C2)N(CC2CC2)CCC341 (stereo not given in full)	2.4	> 25	–
COc1ccc2c3c1O[C@H]1C(=O)[C@@H](C)CC4C(C2)N(C)CCC341 (stereo not given in full)	–	2.7	ED50 (Rattus norvegicus [6]): 4.2 µmol/kg
O=C1CCC2(O)C3Cc4ccc(O)c5c4C2(CCN3CC2CCC2)[C@H]1O5 (stereo not given in full)	1.1	9.7	–
CC[C@H]1CC2C3Cc4ccc(OC)c5c4C2(CCN3C)[C@@H](O5)C1=O (stereo not given in full)	–	4.6	ED50 (Rattus norvegicus [7]): inactive
O=C1CC[C@@]2(O)[C@H]3Cc4ccc(O)c5c4[C@@]2(CCN3CC2CC2)[C@H]1O5 [NALTREXONE]	0.2	> 28	–
COc1ccc2c3c1O[C@H]1C(=O)[C@@H](C)CC4(O)C(C2)N(CC2CC2)CCC314 (stereo not given in full)	25.4	18.7	–
COc1ccc2c3c1O[C@H]1C(=O)[C@@H](C)[C@H](C)C4C(C2)N(CC2CCC2)CCC341 (stereo not given in full)	> 26	> 26	–
COc1ccc2c3c1O[C@H]1C(=O)CCC4C(C2)N(CC2CCC2)CCC341 (stereo not given in full)	–	20.3	–
C[C@@H]1C(=O)[C@@H]2Oc3c(O)ccc4c3C23CCN(CC2CCC2)C(C4)C3[C@H]1C (stereo not given in full)	6.5	15	–
COc1ccc2c3c1O[C@H]1c4[nH]c(C)cc4CC4C(C2)N(C)CCC341 (stereo not given in full)	–	> 29	ED50 (Rattus norvegicus [8]): inactive
COc1ccc2c3c1O[C@H]1c4oc(C)cc4CC4C(C2)N(C)CCC341 (stereo not given in full)	–	12.3	ED50 (Rattus norvegicus [9]): inactive
COc1ccc2c(c1O)C13CCN(CC4CC4)C(C2)C1C[C@H](C)C(=O)C3 (stereo not given in full)	> 28	9.7	–
COc1ccc2c3c1O[C@H]1[C@@H](O)[C@@H](CC(C)=O)CC4C(C2)N(C)CCC341 (stereo not given in full)	–	> 28	ED50 (Rattus norvegicus [10]): inactive
C[C@H]1[C@H]2Cc3ccc(O)cc3[C@]1(C)CCN2CC1CC1 [CYCLAZOCINE]	0.8	0.4	–
CC(C)=CCN1CC[C@]2(C)c3cc(O)ccc3C[C@H]1[C@H]2C [(+)-PENTAZOCINE]	36.4	13	–
Oc1ccc2c(c1)[C@@]13CCCC[C@@]1(O)[C@@H](C2)N(CC1CCC1)CC3 [BUTORPHANOL]	2	0.3	–
C[C@@H]1C(=O)[C@@H]2Oc3c(O)ccc4c3C23CCN(CC2CC2)C(C4)C3[C@H]1C (stereo not given in full)	1.5	–	ED50 (Mus musculus [11]): inactive
COc1ccc2c3c1O[C@H]1[C@@H](O)C=C[C@H]4[C@@H](C2)N(C)CC[C@@]341 [CODEINE]	–	10.3	ED50 (Rattus norvegicus [6]): 75 µmol/kg

Structure (SMILES)	ED50 (Rattus norvegicus [1]) [µmol/kg]	ED50 (Mus musculus [5]) [µmol/kg]	other results
COc1ccc2c3c1O[C@H]1C(=O)CCC4C(C2)N(CC2CC2)CCC341 (stereo not given in full)	7.9	39.6	–
COc1ccc2c3c1O[C@H]1[C@@H](O)[C@@H](CC(C)(C)O)CC4C(C2)N(C)CCC341 (stereo not given in full)	–	–	ED50 (Rattus norvegicus [6]): > 18 µmol/kg; ED50 (Mus musculus [12]): inactive
COc1ccc2c(c1O)C13CCN(CC4CCC4)C(C2)C1[C@@H](C)[C@H](C)C(=O)C3 (stereo not given in full)	> 22	14	–
CN1CC[C@]23c4c5ccc(O)c4O[C@H]2[C@@H](O)C=C[C@H]3[C@H]1C5 [MORPHINE]	–	–	ED50 (Rattus norvegicus [6]): 19 µmol/kg
COc1ccc2c3c1OC1C(=O)[C@@H](C)CC4C(C2)N(CC2CC2)CCC314 (stereo not given in full)	4.1	–	ED50 (Mus musculus [13]): inactive
COc1ccc2c(c1O)C13CCN(CC4CC4)C(C2)C1[C@@H](C)[C@H](C)C(=O)C3 (stereo not given in full)	> 25	> 25	–
COc1ccc2c3c1O[C@H]1C(=O)CC[C@@]4(O)[C@@H](C2)N(C)CC[C@]314 [OXYCODONE]	–	1.5	ED50 (Rattus norvegicus [6]): 2.9 µmol/kg
COc1ccc2c3c1O[C@H]1C(=O)/C(=C/N(C)C)CC4C(C2)N(C)CCC341 (stereo not given in full)	–	11	ED50 (Rattus norvegicus [10]): inactive
O=C1CCC2C3Cc4ccc(O)c5c4C2(CCN3CC2CCC2)[C@H]1O5 (stereo not given in full)	5	0.2	–
COc1ccc2c3c1O[C@H]1C(=O)[C@@H](CO)CC4C(C2)N(C)CCC341 (stereo not given in full)	–	9.1	ED50 (Rattus norvegicus [9]): inactive
COc1ccc2c3c1O[C@H]1C(=O)CCC4(O)C(C2)N(CC2CCC2)CCC314 (stereo not given in full)	> 18	16.2	–
COc1ccc2c3c1O[C@H]1C(=O)[C@@H](C)CC4(O)C(C2)N(CC2CCC2)CCC314 (stereo not given in full)	–	1.2	ED50 (Rattus norvegicus [14]): inactive
C=CCN1CC[C@]23c4c5ccc(O)c4O[C@H]2[C@@H](O)C=C[C@H]3[C@H]1C5 [NALORPHINE]	2.5	3.5	–
COc1ccc2c3c1O[C@H]1C(=O)[C@@H](Cc4ccccc4)CC4C(C2)N(C)CCC341 (stereo not given in full)	–	> 25	ED50 (Rattus norvegicus [15]): inactive
COc1ccc2c3c1O[C@H]1C(=O)CC[C@H]4[C@@H](C2)N(C)CC[C@]314 [HYDROCODONE]	–	2.4	ED50 (Rattus norvegicus [6]): 5.2 µmol/kg
CCCCC[C@H]1CC2C3Cc4ccc(OC)c5c4C2(CCN3C)[C@@H](O5)C1=O (stereo not given in full)	–	20.7	–
COc1ccc2c(c1OC)C13CCN(CC4CC4)C(C2)C1C[C@H](C)C(=O)C3 (stereo not given in full)	~25	9.1	–
C[C@H]1CC2C3Cc4ccc(O)c5c4C2(CCN3CC2CC2)C(O5)C1=O (stereo not given in full)	4.4	1.1	–
C[C@H]1CC2(O)C3Cc4ccc(O)c5c4C2(CCN3CC2CCC2)[C@@H](O5)C1=O (stereo not given in full)	14.6	3.5	–
C[C@H]1CC2C3Cc4ccc(O)c5c4C2(CCN3CC2CCC2)[C@@H](O5)C1=O (stereo not given in full)	33.1	0.8	–
C[C@H]1CC2(O)C3Cc4ccc(O)c5c4C2(CCN3CC2CC2)[C@@H](O5)C1=O (stereo not given in full)	0.09	–	ED50 (Mus musculus [11]): inactive
CN1CC[C@]23c4c5ccc(O)c4O[C@H]2C(=O)CC[C@H]3[C@H]1C5 [HYDROMORPHONE]	–	0.3	ED50 (Rattus norvegicus [6]): 1.3 µmol/kg
